From PubChem
MrgX1 antag: antagonists of human MrgX1 receptor, primary screen, HEK293 cells, Fluo-4 calcium flux | Mas-related G-protein coupled receptor member X1 (Homo sapiens), Q96LB2 | BAM8-22 antagonism; stronger effect = lower value | B-score at 10 µM | 310,000 tested, 1.3% active;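 active means calcium-response B-score plate-corrected more than 3 library SD below zero, starting fluorescence within 5 deviations, no agonist response on first addition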;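 further: peak minus trough fluorescence over baseline after final BAM8-22 challenge near maximal dose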
Target sequence (Q96LB2 whole entry, looked up): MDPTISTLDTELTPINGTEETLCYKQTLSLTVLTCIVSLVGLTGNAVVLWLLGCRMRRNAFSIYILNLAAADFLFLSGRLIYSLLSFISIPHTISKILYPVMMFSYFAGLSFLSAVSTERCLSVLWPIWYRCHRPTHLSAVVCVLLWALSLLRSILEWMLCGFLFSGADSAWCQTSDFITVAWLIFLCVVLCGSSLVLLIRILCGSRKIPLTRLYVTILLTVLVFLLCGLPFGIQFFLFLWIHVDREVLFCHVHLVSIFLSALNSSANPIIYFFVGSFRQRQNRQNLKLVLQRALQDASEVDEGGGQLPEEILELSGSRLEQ
RGS4 block: RGS4 inhibitors, primary screen, cell-based, HEK293 M3R inducible RGS4, calcium flux. AID 463165, 2010. Regulator of G-protein signaling 4 (Homo sapiens), P49798. 310,000 tested, 0.45% active. B-score at 10 µM. Fluo-4 calcium flux; stronger effect = higher value; triggered by carbachol at its EC20;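 active means B-score, a plate-corrected calcium signal, over three deviations above library mean, with baseline fluorescence within five deviations of library mean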;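 further: RGS4 expression induced by doxycycline in cells with stable M3 receptor; B-score is computed from the integrated fluorescence ratio over baseline after carbachol; higher B-score means a larger calcium signal and so more RGS4 inhibition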
MrgX1 ag: agonists of human MrgX1 receptor, primary screen, HEK293 cells, Fluo-4 calcium flux. B-score at 10 µM. Mas-related G-protein coupled receptor member X1 (Homo sapiens), Q96LB2. Fluo-4 calcium fluorescence, agonist mode; stronger effect = higher value. 310,000 tested, 0.44% active;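 active means calcium response B-score plate-corrected fluorescence ratio at least 3 library SD, with starting fluorescence B-score inside 5 SD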
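Test system: HEK293 cells stably expressing human MrgX1 receptor; Input: fifteen thousand cells per well; Dosing: compound delivered in addition one of three; Schedule: overnight seeding, then 1 h dark dye loading; Technique: Fluo-4 NW calcium fluorescence; Measure: B-scored fluorescence response ratio; Controls: positive and negative controls per plate.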
MrgX1 allo act: positive allosteric modulators of MrgX1, primary screen, HEK293 cells, Fluo-4 calcium flux; B-score at 10 µM; AID 588675, 2011; Mas-related G-protein coupled receptor member X1 (Homo sapiens), Q96LB2; FDSS; stronger effect = higher value; 310,000 tested, 0.63% active;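 active means plate-corrected calcium response at least 3 library SD above typical, normal starting fluorescence, not activating the receptor alone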;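 further: compound read alongside a low EC10 to EC30 dose of BAM8-22 agonist; peak minus trough fluorescence over baseline measured at the second addition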
RGS4 pot: RGS4 potentiators or activators, primary screen, cell-based, HEK293 M3R inducible RGS4, calcium flux; carbachol calcium flux Fluo4; stronger effect = lower value; B-score at 10 µM; 310,000 tested, 0.92% active; AID 463111, 2010;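 active means B-score of the integrated calcium signal more than 4 SD below the library mean, with starting fluorescence not abnormally high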;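 further: negative B-score means reduced calcium response which marks RGS4 activation or potentiation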
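test system = M3R-expressing HEK293 line, RGS4 induced by doxycycline | probe or stimulus = carbachol at ECmax as muscarinic agonist stimulus | timing = dye loading 30 min 37 °C, buffer rest 30 min RT | signal = calcium dye Fluo4 fluorescence | evaluation = B score from integrated fluorescence ratio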
* = called active by the depositor; i = inactive; . = no result shown. Compounds with a hit are over-represented: about 3.5% of the library has one in this group of screens.

SMILES	MrgX1 antag	RGS4 block	MrgX1 ag	MrgX1 allo act	RGS4 pot
COc1ccc(CNC(=O)COc2cccnc2[N+](=O)[O-])cc1OC	i	i	i	6.93*	i
CCCCCC[N+](C)(C)CC/C=C1/c2ccccc2Sc2ccc(Cl)cc21	i	i	i	i	-9.48*
C=CCn1c(SCC(=O)N2CCOCC2)nnc1C(C)NC(=O)c1ccccc1 (configuration not stated)	-5.36*	i	i	i	i
CSCc1ccc(C(=O)NCc2ccccc2)cc1	i	i	i	i	i
CCN(Cc1ccccc1)C(=O)Cn1cnc2c1c(=O)n(C)c(=O)n2C	i	i	i	i	i
COc1ccc(C2=NOC(Cn3nc(C(=O)NCC4CC4)cc3-c3ccccc3)C2)cc1 (configuration not stated)	i	i	i	7.89*	i
NC(=S)Nc1cccc(Cl)c1	i	i	i	i	i
CCCCNC(=O)CN1C(=O)NC(CCc2ccccc2)C1=O (configuration not stated)	i	i	i	i	i
C/C=C/C=C/C(=O)OC(C)C(=O)Nc1cc([N+](=O)[O-])ccc1OC (configuration not stated)	i	i	i	7.55*	i
O=C(COc1cccc(NC(=O)c2ccccc2)c1)c1ccccc1	i	i	i	i	i
CCc1ccccc1N(C(=O)Cn1nnc2ccccc21)C(C(=O)NCCOC)c1ccco1 (configuration not stated)	i	i	i	i	i
O=C(NCC(=O)N1CCN(c2ccccc2)CC1)c1ccccc1	i	i	i	i	i
CCN(CC)CCNC(=O)CCCNC(=O)Cn1cnc2sc(C)c(C)c2c1=O	-9.13*	i	i	i	i
COC(=O)C(C(=O)OC)c1ccc(-n2cccc2)cc1	i	i	i	i	i
Cc1cc2nc(-c3ccc(SCc4ccc(C#N)cc4)nc3)[nH]c2cc1C	-6.12*	i	i	i	i
OCC1(Cc2ccc(F)cc2)CCCN(CCCC(F)(F)F)C1 (configuration not stated)	i	i	i	i	i
CCN1C(=O)N(C(C)=O)C2C1N(C(C)=O)C(=O)N2C(C)=O (configuration not stated)	i	i	i	i	i
O=C1C2C3C=CC(C4CC34)C2C(=O)N1/N=C/c1ccc(-c2ccc(Cl)cc2[N+](=O)[O-])o1 (configuration not stated)	i	i	i	i	-8.49*
CSc1ccc(/C=C2\C(=N)N3N=C(CC(=O)N4CCCCC4)SC3=NC2=O)cc1	i	i	38*	i	i
O=C(NCCCN1CCCC1)[C@H](CSCc1ccccc1)N1Cc2ccccc2C1=O	i	i	i	i	i
O=C1CS/C(=N/N=C/c2cccs2)N1Cc1ccc(F)cc1	i	i	i	i	i
COC(=O)c1cc(NC(=O)c2cc(-c3ccc(Cl)cc3)oc2C(F)(F)F)ccc1N1CCOCC1	i	i	i	i	i
CNS(=O)(=O)c1cccc(C(=O)NCC(c2ccco2)N(C)C)c1 (configuration not stated)	i	i	i	i	i
N#Cc1nc(COc2ccc(Cl)cc2)oc1N1CCN(Cc2ccccc2)CC1	i	i	i	i	-7.01*
COc1ccc(CNC(=O)COc2cc(=O)n(C)c3ccccc23)cc1	i	i	i	i	i
COc1ccc(CC(=O)NC(=S)NNC(=O)COc2c(C)cccc2C)cc1	i	i	27.3*	i	i
CC(Oc1ccccc1Cl)C(=O)Nc1ccc(S(=O)(=O)N2CCCC2)cc1 (configuration not stated)	i	i	i	i	-7.16*
COc1cc(/C=c2\s/c(=C(/C#N)C(=O)N3CCCC3)n(-c3ccccc3)c2=O)ccc1O	i	i	i	14.3*	i
COCCCN(Cc1ccco1)C(=O)CSc1nc2ncccc2[nH]1	i	i	i	i	i
